A short description of data set [1]: Cytotoxicity against human HeLa cells after 65 hrs by alamar blue assay. Format: cell-based. Summed up: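 HeLa cells first screened at 500 µM. Active compounds then tested for CC50: cells seeded at 2 × 10^4/well, exposed to compound 65 h, then Alamar Blue added for a further 5 h.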
Data set [2] has as its system Leishmania infantum. Nature of the data set: Antileishmanial activity against Leishmania infantum JPCM5 MCAN/ES/98/LLM-87 promastigotes after 72 hrs by alamar blue assay. In kind it is functional, organism-based. The following applies: MCAN/ES/98/LLM-87, 72 h. The essentials:
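L. infantum JPCM5 promastigotes grown at 26 °C in HOMEM. Exposed to serial compound dilutions for 72 h, then Alamar blue read-out to give EC50.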
On the technique in general: The colour change of resazurin is a common sign of viable cells or microbes.

The test system of data set [3] is Leishmania infantum. Nature of the data set: Antileishmanial activity against Leishmania infantum JPCM5 MCAN/ES/98/LLM-87 axenic amastigotes after 72 hrs by alamar blue assay. In kind it is functional, organism-based. To be noted: MCAN/ES/98/LLM-87, 72 h. Summed up: (§1)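 Axenic amastigotes (L. donovani LdBOB; L. infantum clone JPCM5, grown at 26 °C in HOMEM) incubated 72 h with compounds. Viability read by Alamar blue; EC50 determined.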

A short description of data set [4]: Selectivity index, ratio of CC50 for human HeLa cells to EC50 for Leishmania infantum JPCM5 MCAN/ES/98/LLM-87 promastigotes. In kind it is toxicity. The following applies: read-out: Ratio CC50/EC50. The essentials:
(§2)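 Selectivity index computed as CC50 (HeLa, Alamar blue) divided by EC50 for the respective parasite stage.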

Data set [5] can be described thus: Selectivity index, ratio of CC50 for human HeLa cells to EC50 for Leishmania infantum JPCM5 MCAN/ES/98/LLM-87 axenic amastigotes. In kind it is toxicity. To be noted: read-out: Ratio CC50/EC50. Summed up: as §2
The test system of data set [6] is Leishmania donovani. Put plainly: Antileishmanial activity against Leishmania donovani promastigotes after 72 hrs by alamar blue assay. Format: functional, organism-based. The essentials: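 L. donovani promastigotes grown at 26 °C in M199 plus 10% heat-inactivated FCS. Exposed to serial compound dilutions for 72 h, then Alamar blue read-out to give EC50.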
Data set [7] relates to Leishmania donovani. Nature of the data set: Antileishmanial activity against Leishmania donovani LdBOB axenic amastigotes after 72 hrs by alamar blue assay. In kind it is functional, organism-based. The essentials: as §1
Data set [8] concerns Leishmania donovani. Put plainly: Antileishmanial activity against Leishmania donovani LdBOB amastigotes infected in human THP1 cells after 72 hrs by Giemsa staining based microscopic method. Format: functional, organism-based. To be noted: THP-1, 72 h. The essentials:
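THP-1 cells, kept in MEM plus 10% FBS, plated at 20,000/well with 10 nM PMA, 37 °C, 5% CO2, 75 h. Washed in PBS with 1 mM CaCl2, 0.5 mM MgCl2, 0.1% BSA. Infected with axenic LdBOB amastigotes at MOI 5 for 18 h, washed, serial compound dilutions for 72 h. Methanol fixation, Giemsa stain, ~200 macrophages/well counted. % infection vs untreated control (100%) gives EC50.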

Data set [9] is described as follows: Selectivity index, ratio of CC50 for human HeLa cells to EC50 for Leishmania donovani promastigotes. Format: toxicity. The following applies: read-out: Ratio CC50/EC50. Summed up: as §2
Data set [10] in a line: Selectivity index, ratio of CC50 for human HeLa cells to EC50 for Leishmania donovani LdBOB axenic amastigotes. Format: toxicity. To be noted: read-out: Ratio CC50/EC50. The essentials:
as §2

A short description of data set [11]: Selectivity index, ratio of CC50 for human HeLa cells to EC50 for Leishmania donovani LdBOB amastigotes infected in human THP1 cells. Format: toxicity, cell-based. The following applies: read-out: Ratio CC50/EC50. The essentials: as §2
Data set [12] relates to Leishmania infantum. Nature of the data set: Potency index, ratio of pentamidine EC50 to compound EC50 for antileishmanial activity against Leishmania infantum JPCM5 MCAN/ES/98/LLM-87 promastigotes. In kind it is functional.
The subject of data set [13] is Leishmania infantum. Nature of the data set: Potency index, ratio of miltefosine EC50 to compound EC50 for antileishmanial activity against Leishmania infantum JPCM5 MCAN/ES/98/LLM-87 promastigotes. Format: functional.
The subject of data set [14] is Leishmania infantum. Nature of the data set: Selectivity ratio of EC50 for antileishmanial activity against Leishmania infantum JPCM5 MCAN/ES/98/LLM-87 promastigotes to EC50 for antileishmanial activity against Leishmania infantum JPCM5 MCAN/ES/98/LLM-87 amastigotes. Format: functional.

The source of these data is ChEMBL document CHEMBL4196090, “Design, synthesis and biological evaluation of piperazinyl-β-carbolinederivatives as anti-leishmanial agents” (Eur J Med Chem, 2018).

The CC50 is the concentration giving 50% cytotoxicity. High values mean lower toxicity to the cells, low ones greater toxicity to the cells. The term EC50 denotes the concentration at which the effect is half-maximal. The low end stands for a more potent agent, the high end for a less potent agent.

Turning to `COc1cccc(N2CCN(C(=O)c3cc4c([nH]c5ccccc54)c(-c4ccccc4)n3)CC2)c1`, in data set [1], half-maximal cytotoxicity (CC50 at 65 h) was put at 205 µM. Further, the EC50 with Leishmania infantum [2] is 2.89 µM; in the data set on Leishmania infantum [3], 2.8 µM; in the data set on Leishmania donovani [6] it was 4.85 µM; with Leishmania donovani [7], 1.9 µM; in the data set with Leishmania donovani [8], 6.9 µM. For the same compound, the selectivity ratio turned out to be 71 in data set [4]; 73.3 in data set [5]; 42.3 in data set [9]; 108 in data set [10]; 29.7 in data set [11]. Besides, the “Ratio EC50” value in the data set on Leishmania infantum [12] is listed as 4; in the data set with Leishmania infantum [13] it was 4; with Leishmania infantum [14], 2 - 5.
